Some results are limits rather than exact numbers.

We go through 1 compound from ChEMBL document CHEMBL2380224, “Fragment-based ligand design of novel potent inhibitors of tankyrases” (J Med Chem, 2013).

Assay [1] concerns the target T1, Poly [ADP-ribose] polymerase tankyrase-2 (Homo sapiens, UniProt Q9H2K2).
T1 sequence (Q9H2K2 whole entry): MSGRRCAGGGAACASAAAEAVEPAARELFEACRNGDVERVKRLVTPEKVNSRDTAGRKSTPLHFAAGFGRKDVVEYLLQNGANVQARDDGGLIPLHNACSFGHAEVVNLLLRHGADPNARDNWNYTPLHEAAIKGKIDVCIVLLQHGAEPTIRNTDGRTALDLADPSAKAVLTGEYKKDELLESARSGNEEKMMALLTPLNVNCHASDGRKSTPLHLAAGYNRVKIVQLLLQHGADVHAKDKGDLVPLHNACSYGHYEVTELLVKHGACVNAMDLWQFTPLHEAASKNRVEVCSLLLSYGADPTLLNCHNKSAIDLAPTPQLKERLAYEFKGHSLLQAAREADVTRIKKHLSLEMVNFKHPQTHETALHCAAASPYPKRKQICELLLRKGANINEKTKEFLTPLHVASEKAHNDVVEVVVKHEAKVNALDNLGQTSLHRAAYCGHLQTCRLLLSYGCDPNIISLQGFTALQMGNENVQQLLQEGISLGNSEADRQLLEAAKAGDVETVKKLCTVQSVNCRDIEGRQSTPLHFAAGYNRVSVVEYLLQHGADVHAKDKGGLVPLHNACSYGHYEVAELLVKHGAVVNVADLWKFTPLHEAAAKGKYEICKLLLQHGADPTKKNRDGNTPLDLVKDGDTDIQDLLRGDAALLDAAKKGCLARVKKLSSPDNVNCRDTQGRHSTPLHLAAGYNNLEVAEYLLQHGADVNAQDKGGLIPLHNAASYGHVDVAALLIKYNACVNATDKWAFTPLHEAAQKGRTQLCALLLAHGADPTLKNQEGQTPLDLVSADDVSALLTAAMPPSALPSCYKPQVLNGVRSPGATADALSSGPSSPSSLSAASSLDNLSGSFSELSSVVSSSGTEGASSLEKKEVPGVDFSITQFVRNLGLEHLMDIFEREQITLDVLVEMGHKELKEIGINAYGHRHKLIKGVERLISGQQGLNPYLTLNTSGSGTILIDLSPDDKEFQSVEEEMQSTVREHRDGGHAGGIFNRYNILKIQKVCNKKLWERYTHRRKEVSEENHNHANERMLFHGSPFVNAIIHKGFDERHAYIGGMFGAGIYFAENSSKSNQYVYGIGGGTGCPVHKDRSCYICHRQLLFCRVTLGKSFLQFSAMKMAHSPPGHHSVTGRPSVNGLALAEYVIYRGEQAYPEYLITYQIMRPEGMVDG
Nature of the assay: Binding affinity to 6His-tagged TNKS2 PARP domain (947 to 1162) (unknown origin) expressed in Escherichia coli BL21(DE3) by surface plasmon resonance analysis. Put shortly: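 SPR on a Biacore instrument. Running buffer: 20 mM PBS pH 7.4, 0.05% Tween20, 2% DMSO. His-tagged TNKS2 (20 μg/mL in 20 mM PBS pH 7.4) was capture-coupled at 10 μL/min onto a Ni²⁺/NHS doubly preactivated NTA chip, to a target of 5000 RU.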
On the technique in general: SPR reads the build-up and loss of mass on a sensor chip optically.

The target of assay [2] is Poly [ADP-ribose] polymerase 1 (Homo sapiens, UniProt P09874). Nature of the assay: Inhibition of PARP1 (unknown origin).
Poly [ADP-ribose] polymerase 1, sequence (P09874 whole entry, the tested form may be a part): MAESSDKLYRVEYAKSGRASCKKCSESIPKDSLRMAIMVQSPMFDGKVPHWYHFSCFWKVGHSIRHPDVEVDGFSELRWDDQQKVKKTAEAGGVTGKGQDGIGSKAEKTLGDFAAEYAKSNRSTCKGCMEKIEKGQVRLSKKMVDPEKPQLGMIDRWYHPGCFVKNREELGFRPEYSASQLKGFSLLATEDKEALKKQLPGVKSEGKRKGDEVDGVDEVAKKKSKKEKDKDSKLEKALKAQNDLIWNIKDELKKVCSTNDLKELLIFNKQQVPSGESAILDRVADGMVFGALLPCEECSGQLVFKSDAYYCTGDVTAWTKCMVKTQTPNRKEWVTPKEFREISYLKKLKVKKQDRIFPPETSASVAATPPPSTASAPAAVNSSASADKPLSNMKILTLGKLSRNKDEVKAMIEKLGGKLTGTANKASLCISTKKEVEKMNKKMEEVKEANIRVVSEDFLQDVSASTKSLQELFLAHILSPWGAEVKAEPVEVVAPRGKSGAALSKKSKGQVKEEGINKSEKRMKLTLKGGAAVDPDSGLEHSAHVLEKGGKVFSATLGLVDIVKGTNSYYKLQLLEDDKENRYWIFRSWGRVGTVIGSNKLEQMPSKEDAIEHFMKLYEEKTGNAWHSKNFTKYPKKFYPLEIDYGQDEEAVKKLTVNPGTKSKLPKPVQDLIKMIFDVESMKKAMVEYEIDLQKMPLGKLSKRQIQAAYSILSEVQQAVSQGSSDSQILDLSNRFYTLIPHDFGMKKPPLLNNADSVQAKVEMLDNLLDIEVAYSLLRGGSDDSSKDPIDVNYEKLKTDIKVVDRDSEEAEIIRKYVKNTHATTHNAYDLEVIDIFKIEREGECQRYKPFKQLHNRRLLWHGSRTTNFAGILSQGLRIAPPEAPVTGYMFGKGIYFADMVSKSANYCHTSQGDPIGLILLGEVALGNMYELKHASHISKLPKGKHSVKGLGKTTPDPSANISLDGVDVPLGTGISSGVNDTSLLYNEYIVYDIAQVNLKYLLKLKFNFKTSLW
The species entered for assay [3] is Homo sapiens. Nature of the assay: Selectivity ratio of IC50 for PARP2 (unknown origin) to IC50 for TNKS2 PARP domain (947 to 1162) (unknown origin).
Assay [4] has as its target T2, Poly [ADP-ribose] polymerase tankyrase-1 (Homo sapiens, UniProt O95271).
T2 sequence (O95271 whole entry): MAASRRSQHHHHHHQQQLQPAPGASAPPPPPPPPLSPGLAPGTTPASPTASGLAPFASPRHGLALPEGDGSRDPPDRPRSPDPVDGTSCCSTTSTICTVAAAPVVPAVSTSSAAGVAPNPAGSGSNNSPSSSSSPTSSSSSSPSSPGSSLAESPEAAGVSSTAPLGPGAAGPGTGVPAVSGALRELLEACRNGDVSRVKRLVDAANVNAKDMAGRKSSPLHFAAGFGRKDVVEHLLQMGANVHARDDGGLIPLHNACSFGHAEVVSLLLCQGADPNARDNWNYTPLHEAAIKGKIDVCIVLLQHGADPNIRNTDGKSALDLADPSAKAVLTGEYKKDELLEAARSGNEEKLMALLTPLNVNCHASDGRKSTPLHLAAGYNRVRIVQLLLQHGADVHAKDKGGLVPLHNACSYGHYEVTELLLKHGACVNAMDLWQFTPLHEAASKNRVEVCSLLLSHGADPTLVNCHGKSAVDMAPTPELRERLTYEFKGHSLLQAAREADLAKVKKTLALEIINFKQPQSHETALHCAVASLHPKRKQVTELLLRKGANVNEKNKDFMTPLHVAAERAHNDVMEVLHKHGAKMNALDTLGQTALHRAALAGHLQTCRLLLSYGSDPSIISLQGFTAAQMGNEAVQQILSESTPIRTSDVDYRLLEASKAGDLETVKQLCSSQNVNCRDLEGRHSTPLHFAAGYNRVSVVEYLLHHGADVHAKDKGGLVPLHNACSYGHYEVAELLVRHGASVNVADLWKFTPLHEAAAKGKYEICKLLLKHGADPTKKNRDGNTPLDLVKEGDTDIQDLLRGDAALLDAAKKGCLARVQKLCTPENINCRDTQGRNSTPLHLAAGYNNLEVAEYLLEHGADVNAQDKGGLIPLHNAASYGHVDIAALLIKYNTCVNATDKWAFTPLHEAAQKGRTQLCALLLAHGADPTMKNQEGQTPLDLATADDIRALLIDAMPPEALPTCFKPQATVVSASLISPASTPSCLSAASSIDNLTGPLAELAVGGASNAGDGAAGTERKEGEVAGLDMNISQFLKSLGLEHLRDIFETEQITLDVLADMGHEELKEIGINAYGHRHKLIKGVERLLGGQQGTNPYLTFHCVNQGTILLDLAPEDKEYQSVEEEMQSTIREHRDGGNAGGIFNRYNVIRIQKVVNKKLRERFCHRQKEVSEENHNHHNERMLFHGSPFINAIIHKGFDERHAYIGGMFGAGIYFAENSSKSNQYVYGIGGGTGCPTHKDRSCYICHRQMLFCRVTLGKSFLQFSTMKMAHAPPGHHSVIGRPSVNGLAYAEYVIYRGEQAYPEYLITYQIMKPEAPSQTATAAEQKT
Nature of the assay: Inhibition of TNKS1 (unknown origin).

The species named for assay [5] is Homo sapiens. Nature of the assay: Selectivity ratio of IC50 for PARP1 (unknown origin) to IC50 for TNKS2 PARP domain (947 to 1162) (unknown origin).

Broadly, the Kd is the concentration at which binding is half-saturated. A high value points to lower affinity. As a reminder, the IC50 is the point on the concentration scale where inhibition reaches its midpoint. Low readings indicate greater potency in that assay, high ones weaker potency in that assay. `Cc1cc(=O)[nH]c2cc(-c3ccccc3F)ccc12` showed a Kd in assay [1] of 280 nM. Moreover, the IC50 was greater than 10000 nM in assay [2] and 860 nM in assay [4]. Also, the Ratio IC50 in the assay filed under Homo sapiens [3] and in the assay listed under Homo sapiens [5] was greater than 100 throughout.
